Measurements published in ChEMBL document CHEMBL4840303, “Design, synthesis, biological evaluation and pharmacophore model analysis of novel tetrahydropyrrolo[3,4-c]pyrazol derivatives as potential TRKs inhibitors” (Eur J Med Chem, 2021).

What was measured:
KM12 [1] = assay: Cell cycle arrest in human KM12 cells assessed as accumulation of cells at S phase at 125 nM measured after 48 hrs by AnnexinV-FITC/PI staining based flowcytometry method relative to control; assay type: functional
KM12 [2] = assay: Cell cycle arrest in human KM12 cells assessed as accumulation of cells at less G1 phase at 250 nM measured after 48 hrs by AnnexinV-FITC/PI staining based flowcytometry method relative to control; assay type: functional
[3] = target: High affinity nerve growth factor receptor (Homo sapiens, UniProt P04629); assay: Inhibition of N-terminal GST-tagged human TRKA (436 to 790 residues) expressed in baculovirus infected Sf21 cells using TK as substrate in presence of ATP measured after 30 mins by HTRF assay
High affinity nerve growth factor receptor, sequence (P04629 whole entry, the tested form may be a part): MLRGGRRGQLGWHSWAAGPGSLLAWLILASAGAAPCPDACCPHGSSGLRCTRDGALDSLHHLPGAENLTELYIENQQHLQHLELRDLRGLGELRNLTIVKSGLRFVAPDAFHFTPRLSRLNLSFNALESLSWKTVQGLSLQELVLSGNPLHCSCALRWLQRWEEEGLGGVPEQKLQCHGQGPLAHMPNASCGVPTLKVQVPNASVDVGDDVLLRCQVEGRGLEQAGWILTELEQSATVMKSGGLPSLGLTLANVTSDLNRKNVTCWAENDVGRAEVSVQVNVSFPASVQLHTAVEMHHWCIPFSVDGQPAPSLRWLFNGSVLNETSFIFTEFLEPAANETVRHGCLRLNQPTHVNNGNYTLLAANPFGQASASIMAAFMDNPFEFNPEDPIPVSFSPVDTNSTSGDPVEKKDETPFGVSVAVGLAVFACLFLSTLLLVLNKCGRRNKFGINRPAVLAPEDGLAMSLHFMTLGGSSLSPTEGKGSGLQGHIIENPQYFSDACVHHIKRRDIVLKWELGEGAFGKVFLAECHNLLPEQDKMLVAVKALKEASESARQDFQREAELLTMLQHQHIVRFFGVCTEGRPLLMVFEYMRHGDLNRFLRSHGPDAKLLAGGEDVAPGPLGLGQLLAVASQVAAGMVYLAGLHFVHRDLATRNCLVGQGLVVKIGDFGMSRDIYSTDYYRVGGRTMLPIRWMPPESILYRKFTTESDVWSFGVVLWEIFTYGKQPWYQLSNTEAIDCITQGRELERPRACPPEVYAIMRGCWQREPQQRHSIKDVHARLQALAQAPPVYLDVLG

[4] = target: Fibroblast growth factor receptor 1 (Homo sapiens) (UniProt P11362); assay: Inhibition of recombinant His-tagged human FGFR1 expressed in baculovirus expression system at 1 uM measured by select screen assay relative to control
Fibroblast growth factor receptor 1 (Homo sapiens), sequence (P11362 22-822 limits assumed): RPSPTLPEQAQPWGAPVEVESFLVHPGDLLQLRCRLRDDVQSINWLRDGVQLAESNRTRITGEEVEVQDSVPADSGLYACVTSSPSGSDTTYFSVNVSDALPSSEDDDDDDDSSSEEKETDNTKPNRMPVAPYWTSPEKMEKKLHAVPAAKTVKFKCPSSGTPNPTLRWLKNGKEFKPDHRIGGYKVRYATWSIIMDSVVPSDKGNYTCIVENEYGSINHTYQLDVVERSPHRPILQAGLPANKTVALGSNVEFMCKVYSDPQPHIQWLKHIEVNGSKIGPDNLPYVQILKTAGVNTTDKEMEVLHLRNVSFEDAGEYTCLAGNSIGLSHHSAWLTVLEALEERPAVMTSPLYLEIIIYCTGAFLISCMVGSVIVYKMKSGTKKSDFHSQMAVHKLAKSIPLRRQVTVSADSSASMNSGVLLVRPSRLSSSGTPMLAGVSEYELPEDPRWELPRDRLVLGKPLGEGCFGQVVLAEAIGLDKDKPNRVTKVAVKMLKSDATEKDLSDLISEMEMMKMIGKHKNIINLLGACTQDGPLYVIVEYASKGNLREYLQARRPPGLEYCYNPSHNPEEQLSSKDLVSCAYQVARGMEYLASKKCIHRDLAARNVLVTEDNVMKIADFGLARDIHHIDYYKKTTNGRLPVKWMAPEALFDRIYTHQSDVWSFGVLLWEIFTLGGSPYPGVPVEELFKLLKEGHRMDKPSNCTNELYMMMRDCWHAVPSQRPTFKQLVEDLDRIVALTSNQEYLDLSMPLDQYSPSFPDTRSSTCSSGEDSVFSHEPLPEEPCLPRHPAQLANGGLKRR
Outline: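 Single-concentration profiling at 1.0 µM in a 28-kinase SelectScreen panel; percent inhibition reported.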

[5] = Volume of distribution at steady state in Sprague dawley rat at 1 mg/kg, iv; assay type: ADME, organism-based; details: in vivo, read-out: Vdss
Outline: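 Single intravenous dose of 1 mg/kg to SD rats (n = 3 per group). Blood collected into heparinised tubes at specified times, centrifuged at 4 °C, and quantified by LC-MS/MS. Steady-state volume of distribution obtained by noncompartmental analysis.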

## CN1CCN(c2ccc(C(=O)Nc3n[nH]c4c3CN(Cc3cc(F)cc(F)c3)C4(C)C)cc2)CC1
KM12 [1]
  Activity: 21.5%
KM12 [2]
  Activity: 5.86%
[3]
  IC50: 17 nM
[4]
  inhibition: 60%
[5]
  Vd: 0.892 L/kg
